Calls of active or inactive are those of the source. No cut-off for these calls is given here.
Legend:
[1] = Half life in HEPES buffer at 80 uM at pH 7.2 by RP-HPLC analysis; type: physicochemical
In short: (§1)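 Compound at 80 µM in 20 mM HEPES (pH 7.2 or 2.0) incubated at 37 °C; aliquots analyzed by RP-HPLC at 0, 1, 4, 6, 12, 18 and 24 h to follow methylthioalkyl deprotection and derive half-life.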

Mino [2] = assay: Antiproliferative activity against human Mino cells at […] preincubated for 48 hrs followed by thymidine addition measure after 16 hrs by Thymidine incorporation assay; type: functional, cell-based
In short: (§2)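 MCL lines treated 48 h with compound re-added daily, alone or with co-drug (ibrutinib 25 µM where used), then thymidine added for a further 16 h; proliferation read as thymidine incorporation.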

[3] = target: T1, Adenosine 5'-monophosphoramidase HINT1 (Homo sapiens, UniProt P49773); assay: Prodrug activation in human GRANTA-519 cells assessed as Hint1 mediated 2-amino-7-(2-(4-chlorophenoxy)ethyl)-9-((2R,3R,4S,5R)-3,4-dihydroxy-5-(phosphonooxymethyl)tetrahydrofuran-2-yl)-6-oxo-6,9-dihydro-1H-purin-7-ium formation per 5 million cells at 150 uM after 12 hrs by LC-MS/MS analysis; type: cell-based
T1 sequence (P49773 whole entry): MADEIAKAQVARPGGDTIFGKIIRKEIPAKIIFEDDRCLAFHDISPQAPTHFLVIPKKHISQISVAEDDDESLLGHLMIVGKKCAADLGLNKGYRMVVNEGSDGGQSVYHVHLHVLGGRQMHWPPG
In short: (§3)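 Five million MCL cells in RPMI/10% FBS with penicillin, streptomycin and L-glutamine were exposed to compound (150 µM) for 12 h at 37 °C. Cells were washed in cold PBS, extracted in MeOH/NH4OAc (60:40) with 80 fmol internal standards, freeze-thawed three times, then filtered and dried. Residue was taken up in HEPES for LC-MS/MS, quantified against an internal-standard curve.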

[4] = Volume of distribution in Sprague-Dawley rat at 2.5 mg/kg, iv by LC-MS/MS analysis; type: ADME, organism-based; details: in vivo
In short: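 Female Sprague-Dawley rats (n=3, 250-274 g) with catheters; compound in 0.5% aqueous CMC with 5% DMSO given as a single i.v. injection, 2.5 mg/kg. Blood drawn at 0–480 min into K2EDTA tubes. Plasma precipitated with acetonitrile containing internal standards, then LC-MS/MS in positive MRM mode. Parameters from non-compartmental analysis.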

Z-138 = assay: Drug uptake in human Z138 cells assessed per 5 million cells at 150 uM after 12 hrs by LC-MS/MS analysis; type: ADME, cell-based; details: z-138, 12 h; in short: as §3
Rattus norvegicus = assay: AUC (0 to 8 hrs) in Sprague-Dawley rat plasma assessed as 2-amino-7-(2-(4-chlorophenoxy)ethyl)-9-((2R,3R,4S,5R)-3,4-dihydroxy-5-(phosphonooxymethyl)tetrahydrofuran-2-yl)-6-oxo-6,9-dihydro-1H-purin-7-ium at 2.5 mg/kg, iv by LC-MS/MS analysis; type: ADME, organism-based; set-up: time < 8 hr, dose 2.5 mg/kg, route intravenous; details: in vivo
In short: (§4)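 Female Sprague-Dawley rats (250-274 g, n=3, catheterized femoral/jugular veins) dosed once p.o. by gavage (25 mg/kg) then, after a 3-day washout, i.v. (2.5 mg/kg). Formulation: 10 mg/mL in 0.5% aqueous CMC with 5% DMSO. Serial blood draws to 480 min into K2EDTA; plasma protein-precipitated with acetonitrile plus internal standards; LC-MS/MS (positive MRM); non-compartmental PK; %F from dose-normalized AUC per rat.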

Plasma = assay: Prodrug activation in Sprague-Dawley rat plasma assessed as 2-amino-7-(2-(4-chlorophenoxy)ethyl)-9-((2R,3R,4S,5R)-3,4-dihydroxy-5-(phosphonooxymethyl)tetrahydrofuran-2-yl)-6-oxo-6,9-dihydro-1H-purin-7-ium level at 2.5 mg/kg, iv measured at 5 mins by LC-MS/MS analysis; type: organism-based; details: in vivo; in short: as §4
[5] = Oral bioavailability in Sprague-Dawley rat at 25 mg/kg by LC-MS/MS analysis; type: ADME, organism-based; details: in vivo; in short: as §4
[6] = target: T1, Adenosine 5'-monophosphoramidase HINT1; assay: Prodrug activation in human Mino cells assessed as Hint1 mediated 2-amino-7-(2-(4-chlorophenoxy)ethyl)-9-((2R,3R,4S,5R)-3,4-dihydroxy-5-(phosphonooxymethyl)tetrahydrofuran-2-yl)-6-oxo-6,9-dihydro-1H-purin-7-ium formation per 5 million cells at 150 uM after 12 hrs by LC-MS/MS analysis; type: cell-based
In short: (§5)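 Mantle cell lymphoma cells (five million) grown in RPMI with 10% FBS, penicillin/streptomycin and L-glutamine at 37 °C, 5% CO2, then exposed to 150 µM compound for 12 h at 37 °C. Washed with ice-cold PBS, pellet extracted in MeOH/NH4OAc (60:40) with 80 fmol internal standards, three liquid-N2 freeze–thaw cycles, filtered, dried, redissolved in 20 mM HEPES pH 7.2. Analysed by LC-MS/MS against a standard curve.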

[7] = target: T1, Adenosine 5'-monophosphoramidase HINT1; assay: Prodrug activation in human Z138 cells assessed as Hint1 mediated 2-amino-7-(2-(4-chlorophenoxy)ethyl)-9-((2R,3R,4S,5R)-3,4-dihydroxy-5-(phosphonooxymethyl)tetrahydrofuran-2-yl)-6-oxo-6,9-dihydro-1H-purin-7-ium formation per 5 million cells at 150 uM after 12 hrs by LC-MS/MS analysis; type: cell-based; in short: as §5
[8] = Clearance in Sprague-Dawley rat at 2.5 mg/kg, iv by LC-MS/MS analysis; type: ADME, organism-based; details: Sprague-Dawley, in vivo; in short: as §4
[9] = Half life in Sprague-Dawley rat at 2.5 mg/kg, iv by LC-MS/MS analysis; type: ADME, organism-based; details: in vivo; in short: as §4
Granta-519 = assay: Drug uptake in human GRANTA-519 cells assessed per 5 million cells at 150 uM after 12 hrs by LC-MS/MS analysis; type: ADME, cell-based; details: granta-519, 12 h; in short: as §3
[10] = AUC (0 to 8 hrs) in Sprague-Dawley rat plasma at 2.5 mg/kg, iv by LC-MS/MS analysis; type: ADME, organism-based; set-up: time < 8 hr, dose 2.5 mg/kg, route intravenous; in short: as §4
[11] = AUC (0 to 8 hrs) in Sprague-Dawley rat plasma at 25 mg/kg, po by LC-MS/MS analysis; type: ADME, organism-based; set-up: time < 8 hr, dose 25 mg/kg, route oral; in short: as §4
[12] = Drug uptake in human Mino cells assessed per 5 million cells at 150 uM after 12 hrs by LC-MS/MS analysis; type: ADME, cell-based; in short: as §3
[13] = target: Eukaryotic translation initiation factor 4E-binding protein 1 (Homo sapiens) (UniProt Q13541); assay: Inhibition of 4EBP1 phosphorylation at Thr 37/46 residues in human Mino cells at 10 to 25 uM after 48 hrs by Western blot analysis; type: cell-based
Eukaryotic translation initiation factor 4E-binding protein 1 (Homo sapiens), sequence (Q13541 whole entry): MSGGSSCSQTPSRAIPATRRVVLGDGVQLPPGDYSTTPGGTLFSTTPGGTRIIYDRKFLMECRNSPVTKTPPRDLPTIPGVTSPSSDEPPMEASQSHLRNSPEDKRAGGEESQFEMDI
In short: (§6)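 MCL cell lines treated with ProTide 48 h. Lysates were protein-quantified, then immunoblotted.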

[14] = Cytotoxicity against human Mino cells assessed as reduction in cell survival at 25 uM after 48 hrs by Annexin V/propidium iodide based flow cytometric analysis
In short: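 MCL cell lines exposed to ProTide 48 h, re-dosed daily. Survival read by Annexin V/PI staining on flow cytometry.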

[15] = target: Eukaryotic translation initiation factor 4E-binding protein 1 (Homo sapiens) (UniProt Q13541); assay: Inhibition of 4EBP1 phosphorylation at Ser 65 residues in human Mino cells at 10 to 25 uM after 48 hrs by Western blot analysis; type: cell-based; in short: as §6
Mino [16] = assay: Antiproliferative activity against human Mino cells at 25 uM preincubated for 48 hrs followed by thymidine addition measure after 16 hrs by Thymidine incorporation assay; type: functional, cell-based
In short: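 MCL cell lines exposed to ProTide 48 h with fresh compound added every day, then thymidine added for a further 16 h. Proliferation read as thymidine incorporation.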

[17] = target: Eukaryotic translation initiation factor 4E (Homo sapiens) (UniProt P06730); assay: Inhibition of eIF4E in human Mino cells assessed as down regulation of c-Myc protein expression at 10 to 25 uM after 48 hrs by Western blot analysis; type: cell-based; in short: as §6
Eukaryotic translation initiation factor 4E (Homo sapiens), sequence (P06730 whole entry): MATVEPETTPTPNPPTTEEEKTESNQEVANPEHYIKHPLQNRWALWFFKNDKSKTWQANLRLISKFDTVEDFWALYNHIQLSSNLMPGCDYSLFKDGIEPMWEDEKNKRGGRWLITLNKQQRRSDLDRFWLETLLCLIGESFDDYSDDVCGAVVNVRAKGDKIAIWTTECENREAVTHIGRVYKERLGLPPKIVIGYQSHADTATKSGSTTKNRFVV

Mino [18] = assay: Antiproliferative activity against human Mino cells at 100 uM preincubated for 48 hrs followed by thymidine addition measure after 16 hrs by Thymidine incorporation assay; type: functional, cell-based; in short: as §2
[19] = Half life in HEPES buffer at 80 uM at pH 2 by RP-HPLC analysis; type: physicochemical; in short: as §1

CSCCCOP(=O)(NCCc1c[nH]c2ccccc12)OC[C@H]1O[C@@H](n2c[n+](CCOc3ccc(Cl)cc3)c3c(=O)[nH]c(N)nc32)[C@H](O)[C@@H]1O (some centres undefined)
half-life at 80 µM [1]: > 60 h

COc1cccc2c1C(=O)c1c(O)c3c(c(O)c1C2=O)C[C@@](O)(C(=O)CO)C[C@@H]3O[C@H]1C[C@H](N)[C@H](O)[C@H](C)O1
Activity (Mino [2]): inactive

Nc1nc2c(c(=O)[nH]1)[n+](CCOc1ccc(Cl)cc1)cn2[C@@H]1O[C@H](COP(=O)(O)NCCc2c[nH]c3ccccc23)[C@@H](O)[C@H]1O
Drug metabolism [3]: 5.23 pmol
Vd [4]: 70 L/kg
Drug uptake (Z-138): 0.163 pmol
AUC (Rattus norvegicus): 13.1 µg·min/mL
Drug metabolism (Plasma): 583 ng/mL
bioavailability [5]: < 1%
Drug metabolism [6]: 7.49 pmol
Drug metabolism [7]: 0.523 pmol
clearance [8]: 300 mL/min/kg
half-life [9]: 2.72 h
Drug uptake (Granta-519): 1.52 pmol
AUC(0-t) at 8 h [10]: 147 ng·h/mL
AUC(0-t) at 8 h [11]: 31.7 ng·h/mL
Drug uptake [12]: 0.59 pmol

C=CC(=O)N1CCC[C@@H](n2nc(-c3ccc(Oc4ccccc4)cc3)c3c(N)ncnc32)C1 [IBRUTINIB]
inhibition [13]: inactive
Activity [14]: Non-Toxic
inhibition [15]: Active
Activity (Mino [16]): inactive
inhibition [17]: Active

C[C@@H]1C[C@H]2[C@@H]3CCC4=CC(=O)C=C[C@]4(C)[C@@]3(F)[C@@H](O)C[C@]2(C)[C@@]1(O)C(=O)CO
Activity (Mino [18]): Active

CSCCCCOP(=O)(NCCc1c[nH]c2ccccc12)OC[C@H]1O[C@@H](n2c[n+](CCOc3ccc(Cl)cc3)c3c(=O)[nH]c(N)nc32)[C@H](O)[C@@H]1O (some centres undefined)
half-life at 80 µM [19]: 13 h
half-life at 80 µM [1]: 10.4 h

Source: ChEMBL document CHEMBL4028857, “Anchimerically Activated ProTides as Inhibitors of Cap-Dependent Translation and Inducers of Chemosensitization in Mantle Cell Lymphoma” (J Med Chem, 2017)
